pIC50: −log10 of the molar value. The source made the active and inactive calls. The calls are words filed in the database; no cut-off is given here.
What was measured:
Staphylococcus aureus [1] = experiment: Antimicrobial activity against Staphylococcus aureus ATCC 6538 assessed as inhibition of microbial growth up to 60 uM incubated for 16 to 48 hrs; assay type: functional, organism-based
Outline: (§1)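 MIC determined in triplicate against bacterial and yeast strains. Bacterial MICs were read after 16–48 h of incubation and the Saccharomyces cerevisiae MIC after 24 h. Procedure otherwise follows an earlier report.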

PC-3 [2] = experiment: Cytotoxic activity against human PC3 cells assessed as cell viability at 10 uM incubated for 72 hrs; assay type: functional; conditions: PC-3, 72 h, read-out: Activity
Outline: (§2)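 Single-dose viability screen at 10 μM, run in triplicate, on human cancer cell lines.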

Saccharomyces cerevisiae [3] = experiment: Antimicrobial activity against Saccharomyces cerevisiae ATCC 204508 assessed as inhibition of microbial growth up to 60 uM incubated for 24 hrs; assay type: functional, organism-based; outline: as §1
Salmonella enterica = experiment: Antimicrobial activity against Salmonella enterica ATCC 10708 assessed as inhibition of microbial growth up to 60 uM incubated for 16 to 48 hrs; assay type: functional, organism-based; outline: as §1
Micrococcus luteus [4] = experiment: Antimicrobial activity against Micrococcus luteus NRRL B-287 assessed as inhibition of microbial growth up to 60 uM incubated for 16 to 48 hrs; assay type: functional, organism-based; outline: as §1
Escherichia coli = experiment: Antimicrobial activity against Escherichia coli NRRL B-3708 assessed as inhibition of microbial growth up to 60 uM incubated for 16 to 48 hrs; assay type: functional, organism-based; outline: as §1
[5] = tested on: Mycolicibacterium smegmatis; experiment: Antimicrobial activity against Mycobacterium smegmatis ATCC 14468 assessed as inhibition of microbial growth up to 120 uM incubated for 16 to 48 hrs; assay type: functional, organism-based; outline: as §1
A549 [6] = experiment: Cytotoxic activity against human A549 cells assessed as cell viability at 10 uM incubated for 72 hrs; assay type: functional; conditions: A549, 72 h, read-out: Activity; outline: as §2
[7] = Cytotoxic activity against human U118MG cells assessed as cell viability at 10 uM incubated for 72 hrs; assay type: functional; conditions: U-118-MG, read-out: Activity; outline: as §2
Staphylococcus aureus [8] = experiment: Antimicrobial activity against Staphylococcus aureus ATCC 6538 assessed as inhibition of microbial growth incubated for 16 to 48 hrs; assay type: functional; outline: as §1
PC-3 [9] = experiment: Cytotoxic activity against human PC3 cells assessed as reduction in cell viability incubated for 72 hrs; assay type: functional, cell-based; conditions: PC-3, 72 h
Outline: (§3)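 IC50 determined from viability over 0.03 to 100 000 nM, run in triplicate, on human cancer cell lines.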

[10] = tested on: Mycolicibacterium smegmatis; experiment: Antimicrobial activity against Mycobacterium smegmatis ATCC 14468 assessed as inhibition of microbial growth incubated for 16 to 48 hrs; assay type: functional; outline: as §1
Saccharomyces cerevisiae [11] = experiment: Antimicrobial activity against Saccharomyces cerevisiae ATCC 204508 assessed as inhibition of microbial growth incubated for 24 hrs; assay type: functional; conditions: ATCC 204508, 24 h; outline: as §1
Micrococcus luteus [12] = experiment: Antimicrobial activity against Micrococcus luteus NRRL B-287 assessed as inhibition of microbial growth incubated for 16 to 48 hrs; assay type: functional; outline: as §1
A549 [13] = experiment: Cytotoxic activity against human A549 cells assessed as reduction in cell viability incubated for 72 hrs; assay type: functional, cell-based; conditions: A549, 72 h; outline: as §3
[14] = Cytotoxic activity against human U118MG cells assessed as reduction in cell viability incubated for 72 hrs; assay type: functional, cell-based; conditions: U-118-MG; outline: as §3

Row | Structure (SMILES) | growth inhibition (GI) (Staphylococcus aureus [1]) | viability at 10 µM (PC-3 [2]) [%] | growth inhibition (GI) (Saccharomyces cerevisiae [3]) | growth inhibition (GI) (Salmonella enterica) | growth inhibition (GI) (Micrococcus luteus [4]) | growth inhibition (GI) (Escherichia coli) | growth inhibition (GI) [5] | viability at 10 µM (A549 [6]) [%] | viability at 10 µM [7] [%] | MIC (Staphylococcus aureus [8]) [µM] | pIC50 (PC-3 [9]) | MIC [10] [µM] | MIC (Saccharomyces cerevisiae [11]) [µM] | MIC (Micrococcus luteus [12]) [µM] | pIC50 (A549 [13]) | pIC50 [14]
1 | CN1C(=O)c2c(c3c4cccc(Cl)c4[nH]c3c3[nH]c4ccccc4c23)C1=O | inactive | 155 | inactive | inactive | inactive | inactive | inactive | 164 | 186 |  |  |  |  |  |  | 
2 | CN[C@H]1CO[C@@H](OC[C@H]2O[C@@H](n3c4c(Cl)cccc4c4c5c(c6c7ccccc7[nH]c6c43)C(=O)NC5=O)[C@H](O)[C@@H](O)[C@@H]2OC)C[C@@H]1O |  | 39 |  | inactive |  | inactive |  | 19.9 | 31.3 | 7.5 | 7.34 | 120 | > 60 | 7.5 | 7.16 | 7.33
3 | CO[C@H]1[C@H](O)[C@@H](O)[C@H](n2c3c(Cl)cccc3c3c4c(c5c6ccccc6[nH]c5c32)C(=O)N(C)C4=O)O[C@@H]1CO | inactive | 69 | inactive | inactive | inactive | inactive | inactive | 47.4 | 40.5 |  |  |  |  |  |  | 
4 | CN[C@H]1CO[C@@H](OC[C@H]2O[C@@H](n3c4ccccc4c4c5c(c6c7ccccc7[nH]c6c43)C(=O)N(C)C5=O)[C@H](O)[C@@H](O)[C@@H]2OC)C[C@@H]1O |  | 36.4 |  | inactive |  | inactive |  | 16.6 | 29.4 | 7.5 |  | 120 | > 60 | 7.5 |  | 
5 | O=C1NC(=O)c2c1c1c3ccccc3[nH]c1c1c2c2ccccc2n1[C@@H]1O[C@H](CO)[C@@H](O)[C@H](O)[C@H]1O | inactive | 47.7 | inactive | inactive | inactive | inactive | inactive | 32.6 | 53.6 |  |  |  |  |  |  | 
6 | CO[C@H]1[C@H](O)[C@@H](O)[C@H](n2c3ccccc3c3c4c(c5c6ccccc6[nH]c5c32)C(=O)N(C)C4=O)O[C@@H]1CO |  | 98.3 |  | inactive |  | inactive |  | 96.6 | 61 | 7.5 |  | > 120 | > 60 | 15 |  | 
7 | CN[C@H]1CO[C@@H](OC[C@H]2O[C@@H](n3c4c(Cl)cccc4c4c5c(c6c7ccccc7[nH]c6c43)C(=O)N(C)C5=O)[C@H](O)[C@@H](O)[C@@H]2OC)C[C@@H]1O |  | 27 |  | inactive |  | inactive |  | 10.5 | 20.8 | 1 | 6.97 | 60 | 7.5 | 7.5 | 7.12 | 7.25
